Assay outcomes (PubChem)
INS promoter inh: TRM-6 insulin promoter activity inhibition; actives 0.9% (n = 130,000); TRM-6 cells (human fetal islet line), insulin promoter-eGFP reporter, imaging; reporter expression induced with tamoxifen; inhibition, % at 2 µM;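 active = inhibition above the mean plus 3 SD, with well images judged a real hit on visual review, cut at about 60% in these data, passing the limit was not always enough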
RBBP9 inhibitor: human RBBP9 hydrolase inhibition; AID 1515; actives 0.2% (n = 220,000); inhibition, % at 7.94 µM; recombinant RBBP9, FP-Rh probe fluorescence polarization; O75884;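 active = inhibition above the campaign mean of all tested compounds plus 3 SD, cut at about 14% in these data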;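 also: plate controls were DMSO wells with RBBP9 for no effect and wells lacking RBBP9 protein for full effect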
Target sequence (O75884 whole entry, looked up): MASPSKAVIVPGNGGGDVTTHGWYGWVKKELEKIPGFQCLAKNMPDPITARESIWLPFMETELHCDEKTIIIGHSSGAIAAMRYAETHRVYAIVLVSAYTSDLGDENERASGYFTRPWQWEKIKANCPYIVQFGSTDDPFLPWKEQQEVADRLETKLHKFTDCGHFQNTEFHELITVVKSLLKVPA
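Controls: DMSO-treated enzyme wells and wells lacking RBBP9 | Material: RBBP9 protein | Technique: Fluorescence polarization | Replication: Single well per compound, no replicates | Buffer or medium: Tris-NaCl-Pluronic buffer, pH 8.0 | Timing: 30 min compound preincubation, 45 min probe labeling, 25 °C | Read-out basis: Percent inhibition from mP, scaled between DMSO and no-protein wells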
Hsp70 act: Hsp70 transcriptional activation, primary screen. HeLa Hsp70 promoter luciferase reporter, luminescence; scaled: vehicle 0, proteasome-inhibitor control 100%. activation, % at 10 µM. actives 0.04% (n = 200,000);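 active = activation above the mean across all tested compounds plus 3 SD, cutoff set per campaign, cut at about 5.5% in these data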;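 also: 100% = MG132 at 30 µM as the positive control and 0% = DMSO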
Insulin prom up: MIN6 insulin promoter up-regulation. MIN6 insulin promoter-GFP reporter, high-content imaging; active compounds read high. z-score at 5 µM. actives 0.3% (n = 190,000);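 active = z-score above 3 at 5 µM with at least 500 cells counted in the well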
Wee1 stabilizer: inhibitors of human Wee1 degradation; P30291; HeLa Luc-Wee1K328M stability, luciferase luminescence; 100% = proteasome inhibitor MG132 effect; reporter increase, % at 5 µM; actives 1.2% (n = 220,000);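 active = activation above the mean of all tested compounds plus 3 SD, set per screening run, cut at about 8.8% in these data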;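 also: cells exposed to compound for 20 h before luminescence read; 0% = DMSO alone and 100% = MG132 at 30 µM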
Mdm2 ligase inh: inhibitors of human Mdm2 E3 ubiquitin ligase; AID 1230; actives 0.11% (n = 210,000); signal enhancement, % at 5 µM; cell-based MDM2 ubiquitination luciferase reporter, 2 h; 0 = plate control, 100 = twice control, blank-subtracted;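 active = signal enhancement of 30% or more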;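 also: luminescence tracks abundance of the self-degrading MDM2-luciferase fusion protein; higher signal means inhibition of MDM2 E3 ligase activity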
Target sequence (Q00987 whole entry, looked up, the tested form may be a part): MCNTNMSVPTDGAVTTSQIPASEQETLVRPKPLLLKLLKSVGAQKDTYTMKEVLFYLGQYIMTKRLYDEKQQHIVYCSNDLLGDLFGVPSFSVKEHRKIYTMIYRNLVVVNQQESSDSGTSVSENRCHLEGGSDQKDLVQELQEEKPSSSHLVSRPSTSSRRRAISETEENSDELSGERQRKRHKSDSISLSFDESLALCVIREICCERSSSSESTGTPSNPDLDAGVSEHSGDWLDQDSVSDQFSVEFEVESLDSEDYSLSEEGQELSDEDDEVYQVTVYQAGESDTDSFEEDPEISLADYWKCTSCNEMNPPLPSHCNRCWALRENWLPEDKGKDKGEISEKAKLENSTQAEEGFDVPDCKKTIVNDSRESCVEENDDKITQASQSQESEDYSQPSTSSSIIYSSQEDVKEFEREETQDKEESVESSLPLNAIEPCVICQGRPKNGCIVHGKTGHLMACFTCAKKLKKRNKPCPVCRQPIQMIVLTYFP
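Assay system: stable mammalian line carrying autodegrading MDM2–luciferase fusion reporter; amount: 2000 cells seeded into each well; buffer or medium: DMEM; benchmarks: plate control and blank wells; signal: luciferase luminescence; timing: 2 h compound exposure at 37 °C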
Wee1 degr conf: confirmation of human Wee1 degradation inhibitors. actives 4% (n = 1,100). activation, % at 5 µM. shares compounds with Wee1 stabilizer. HeLa Luc-Wee1K328M degradation, luminescence; vehicle 0%, proteasome-blocked wells 100%; in the data active = activation above about 8.9%
* = called active by the depositor; i = inactive; / = not tested or not shown. Sampled rows, rich in hits. Any-hit rate of the full collection: about 2.2%.

SMILES | INS promoter inh | RBBP9 inhibitor | Hsp70 act | Insulin prom up | Wee1 stabilizer | Mdm2 ligase inh | Wee1 degr conf
O=C(N/N=C/C(Br)=C\c1ccccc1)c1cccs1 | / | -10.7 | / | / | 12.4* | -6.9 | 5.4
CC(C)C1CC(c2csc(N)n2)CCO1 (stereo not given) | / | -14.6 | 0.3 | 1.09 | 13.3* | -13.6 | 0.3
Cc1ncoc1C(=O)Nc1ncc([N+](=O)[O-])s1 | 55.6 | 2.4 | 0.0 | -0.03 | 13.9* | -48.9 | 8.2
CCn1cc(CN2N=C(C)CC2c2ccccc2)c(C)n1 (stereo not given) | 45.5 | -3.8 | 0.1 | -0.04 | 1.5 | -8.9 | /
CCOc1ccc(NC(=O)C2CCC(CNc3c(N4CCC(C)CC4)c(=O)c3=O)CC2)cc1 (stereo not given) | / | -7.0 | / | -0.04 | 1.1 | -6.2 | /
Cc1onc(-c2ccccc2)c1C(=O)Nc1ccc(S(=O)(=O)N2CCCCC2)cc1 | / | -4.6 | -0.2 | -0.24 | 0.8 | -12.3 | /
Cc1nc(NC(=O)c2ccc(Br)o2)sc1C | -10.0 | -1.3 | 0.0 | / | 11.3* | -7.4 | 2.0
CCOC(=O)c1cnn(-c2cc(C(C)(C)C)nc3c(-c4ccccc4)c(C)nn23)c1N | -33.3 | -11.0 | -0.1 | -0.15 | 3.5 | -21.8 | /
O=C(CSc1ccc(F)cc1)NC1CCCCC1 | / | 5.7 | 0.2 | -0.75 | 11.6* | -16.7 | 2.1
NC(=O)C1=C[C@H](c2ccc(Br)cc2)C[C@H](OCc2ccc(CO)cc2)O1 | / | 3.7 | 1.0 | 0.88 | 11.4* | / | 0.2
Cc1ccc(S(=O)(=O)N2CCOCC2)cc1C(=O)N(C)CCOc1ccc(Cl)cc1 | / | -9.9 | / | / | 11.7* | 2.7 | -0.1
Cc1ccc(-n2c(C)cc(/C=N/NC(=O)c3ccc(CN4CCOCC4)cc3)c2C)cc1 | -51.9 | -7.1 | -0.1 | -0.91 | 0.8 | -8.9 | /
COc1cccc(NC(=O)CSc2nc3c(sc4ccccc43)c(=O)n2CCN(C)C)c1 | / | -12.0 | 0.2 | -0.73 | -1.1 | -17.5 | /
Cc1nc2ccccn2c1-c1csc(Nc2cccc(O)c2)n1 | / | -1.2 | -0.1 | -0.93 | 13.0* | -5.9 | 10.7*
CCN(CC)S(=O)(=O)c1cc(C(=O)NCCN2CCOCC2)ccc1Cl | / | -3.4 | 0.0 | -0.04 | -3.7 | 6.2 | /
CCCN1CNC(=S)N(Cc2ccccc2)C1 | / | -0.8 | -0.4 | -0.04 | 0.0 | 10.2 | /
O=C(Nc1nc2ccccc2[nH]1)c1cccs1 | -50.0 | 2.1 | 0.0 | -0.4 | 12.3* | -24.2 | -1.4
O=C1C(=O)N(CCN2CCOCC2)C(c2cccnc2)/C1=C(/O)c1ccc(Cl)cc1 (stereo not given) | / | -6.2 | 0.2 | 0.48 | -2.1 | -10.0 | /
NC(N)=NS(=O)(=O)c1ccc(N)cc1 | 19.1 | -3.6 | -0.2 | / | 11.4* | / | 1.3
O=c1cc(NCc2ccccc2)nc2ccccn12 | 8.1 | -5.2 | -0.1 | 0.25 | 11.7* | 0.9 | -0.1
CCN(CC)S(=O)(=O)c1cc(C(=O)N(C)CC(=O)Nc2ccc(Cl)cc2)ccc1Cl | / | 1.2 | -0.3 | -0.36 | 11.8* | 10.5 | 0.1
CCCCCCCCCn1c2c(c(=N)c3c1CCC3)CCCC2 | -300.0 | 3.1 | -0.4 | -2.59 | 11.4* | -38.8 | 0.0
O=C(Nc1cc(S(=O)(=O)N2CCCC2)ccc1OCC(F)(F)F)c1ccccc1F | 27.8 | -8.6 | -0.2 | / | 13.1* | 2.2 | 3.0
CCC(=O)Nc1ccc(-c2nc3ccccc3c(=O)o2)cc1 | / | -7.4 | -0.2 | 0.15 | 12.6* | -14.9 | 1.0
C=CCN1C(=O)C(C(C)CC)NC1=S (stereo not given) | 50.0 | -6.8 | 0.0 | 0.04 | 1.0 | -22.0 | /
SMILES | INS promoter inh | RBBP9 inhibitor | Hsp70 act | Insulin prom up | Wee1 stabilizer | Mdm2 ligase inh | Wee1 degr conf
C[C@H]1COc2c(C3(N)CC3)c(F)cc3c(=O)c(C(=O)O)cn1c23 | / | 2.5 | -0.3 | 0.95 | -0.3 | / | /
Cc1ccccc1OCc1csc(N)n1 | / | -5.0 | 0.5 | 1.05 | 15.8* | 0.0 | -0.5
COc1cccc(C2(CSc3nnc(-c4cc(OC)c(OC)c(OC)c4)o3)OCCO2)c1 | / | -0.1 | 0.0 | -1.11 | 4.4 | -12.3 | /
CCc1cccc(CC)c1N(COC)C(=O)Cn1ccccc1=N | -85.7 | -1.6 | -0.2 | 0.97 | 12.6* | -1.5 | -1.9
CS(=O)(=O)Nc1cccc(C2=NN(S(C)(=O)=O)C(c3ccc4c(c3)OCO4)C2)c1 (stereo not given) | -17.6 | -4.9 | 0.1 | 1.03 | 13.4* | 8.3 | 6.0
CC1=CCC2([N+](=O)[O-])CN(CC(=O)O)CC1([N+](=O)[O-])C2 (stereo not given) | 21.4 | -11.6 | -0.3 | 0.4 | -1.1 | 6.6 | /
O=C(Nc1nc2cc3c(cc2s1)OCCO3)c1cccc(N2C(=O)CCC2=O)c1 | / | 1.0 | 0.1 | 0.07 | -0.7 | -19.6 | /
CCOc1ccc(NC(=S)Nc2ccc(C)c([N+](=O)[O-])c2)cc1 | -7.1 | -4.6 | -0.3 | -0.24 | 13.7* | -17.4 | -1.7
CC(C)N1C(=O)C2C(c3ccccc3O)NC(C)(C(=O)O)C2C1=O (stereo not given) | / | / | / | 0.13 | / | 0.0 | /
Nc1nnc(-c2ccc(Cl)cc2)s1 | 21.4 | -13.3 | -0.1 | 0.25 | 11.5* | -8.0 | 5.3
COc1ccc(-c2[nH]ncc2CNCC(C)(C)N2CCOCC2)cc1F | / | -0.3 | 0.0 | 0.43 | -1.5 | 3.1 | /
Cn1cccc1/C=C1\SC(=Nc2ccc(O)cc2)NC1=O | / | -8.9 | / | -0.24 | -0.7 | -5.8 | /
CCOc1ccc(NC(=O)CC2C(=O)N(CC)C(=S)N2NC(=O)c2ccncc2)cc1 (stereo not given) | / | -4.8 | / | 0.17 | -0.4 | -1.4 | /
Cc1ccc(N2C(=O)c3cccc4c([N+](=O)[O-])ccc(c34)C2=O)c2cccnc12 | / | -12.5 | / | 0.95 | 8.3 | / | /
CCOc1ccc(-c2cc(C(=O)N3CCN(C)CC3)c3ccccc3n2)cc1 | / | -6.7 | 0.2 | 0.77 | 17.1* | -31.5 | 1.1
CCOC(=O)CC(NC(=O)c1ccc(C)cc1)c1ccc(C)cc1 (stereo not given) | -12.8 | -9.3 | -0.5 | -0.46 | 14.4* | -6.4 | 2.3
CC(C)c1ccc2[nH]c(O)c(N=NC(=O)c3cccc(S(=O)(=O)Nc4ccc(Cl)cc4)c3)c2c1 | -77.8 | 1.2 | -0.3 | 0.09 | 3.4 | -6.9 | /
Cc1ccc2nc(C3CCN(CC(=O)Nc4ccc5c(c4)OCCO5)CC3)[nH]c2c1 | / | 2.6 | 0.2 | -0.4 | 12.1* | -15.1 | -0.2
CCc1ccc(N2CC(C(=O)Nc3cc(C)on3)CC2=O)cc1 (stereo not given) | / | 5.8 | 0.1 | -0.45 | -1.7 | -1.6 | /
CC(C)C(=O)Nc1nnc(Cc2c[nH]c3ccccc23)s1 | / | -4.9 | / | 0.2 | 1.7 | 0.0 | /
